In experiment [1] the target is T1, Alpha-1A adrenergic receptor (Bos taurus, UniProt P18130).
T1 sequence (P18130 whole entry): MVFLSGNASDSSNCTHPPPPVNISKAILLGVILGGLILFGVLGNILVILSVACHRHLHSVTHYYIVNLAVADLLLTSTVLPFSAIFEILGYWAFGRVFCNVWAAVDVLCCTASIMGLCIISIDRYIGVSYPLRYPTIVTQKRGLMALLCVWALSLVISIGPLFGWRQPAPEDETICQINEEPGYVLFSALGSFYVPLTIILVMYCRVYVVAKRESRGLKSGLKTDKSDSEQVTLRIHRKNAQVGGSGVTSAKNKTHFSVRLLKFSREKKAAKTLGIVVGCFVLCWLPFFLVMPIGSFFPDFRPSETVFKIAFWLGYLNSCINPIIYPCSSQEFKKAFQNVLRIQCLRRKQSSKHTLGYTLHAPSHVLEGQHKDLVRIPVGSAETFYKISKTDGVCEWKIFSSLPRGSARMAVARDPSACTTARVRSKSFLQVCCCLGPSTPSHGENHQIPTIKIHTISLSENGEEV
In words: Displacement of [3H]- prazosin radioligand binding at the alpha 1-adrenergic binding site of calf cerebral cortex. The experiment is classed as tissue-based.

Experiment [2] deals with Muscarinic acetylcholine receptor. In words: Displacement of [3H]- QNB binding at the muscarinic-cholinergic binding site of rat brain S1.
The target of experiment [3] is T2, Alpha-2A adrenergic receptor (Bos taurus, UniProt Q28838).
T2 sequence (Q28838 whole entry): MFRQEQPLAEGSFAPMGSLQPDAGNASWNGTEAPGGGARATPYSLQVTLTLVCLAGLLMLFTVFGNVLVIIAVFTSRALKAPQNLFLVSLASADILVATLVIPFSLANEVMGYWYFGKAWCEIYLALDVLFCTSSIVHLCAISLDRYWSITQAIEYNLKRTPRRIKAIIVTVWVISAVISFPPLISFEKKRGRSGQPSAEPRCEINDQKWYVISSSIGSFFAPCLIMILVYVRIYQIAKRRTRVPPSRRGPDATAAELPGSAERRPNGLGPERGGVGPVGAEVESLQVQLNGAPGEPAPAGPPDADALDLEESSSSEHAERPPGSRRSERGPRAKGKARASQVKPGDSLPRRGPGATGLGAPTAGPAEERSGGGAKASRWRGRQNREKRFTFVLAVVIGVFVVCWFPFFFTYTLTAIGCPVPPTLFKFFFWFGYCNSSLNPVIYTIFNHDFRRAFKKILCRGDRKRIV
In words: Displacement of [3H]- clonidine radioligand binding at the alpha-2 adrenergic receptor binding site of calf cerebral cortex. The experiment is classed as tissue-based. In short, it runs like this:
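Calf cerebral cortex membranes were incubated with [3H]clonidine (23 Ci/mmol) at 0.2 nM and 3–5 triplicate test concentrations. Nonspecific binding was defined with 100 nM clonidine. Bound ligand was isolated by rapid filtration and counted by liquid scintillation. IC50 for displacing specific binding came from percent inhibition–concentration data by regression.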

Structures are written as SMILES.

Turning to `CN1CCC(=C2c3cc(SC(F)(F)F)ccc3C=Cn3cccc32)CC1`, the figures for the Ki in experiment [1], in experiment [2] and in experiment [3] were 13 nM, 88 nM and 230 nM, respectively.
The matching figures for `CN1CCC(=C2c3cc(Cl)ccc3CCn3cccc32)CC1`: 80 nM, 48 nM and 600 nM.
Turning to `CN1CCC(=C2c3ccccc3CCn3cccc32)CC1`, the Ki in experiment [1] is 130 nM; in experiment [2], 49 nM; in experiment [3], 730 nM.
For `CN1CCC(=C2c3ccccc3C=Cn3cccc32)CC1`, the Ki in experiment [1] is 29 nM; in experiment [2], 14.5 nM; in experiment [3], 226 nM.
Regarding `CN1CCC(=C2c3cc(SC(F)(F)F)ccc3CCn3cccc32)CC1`, the Ki was 36 nM in experiment [1], 250 nM in experiment [2] and 330 nM in experiment [3].
Consider `CN1CCC(=C2c3cc(C#N)ccc3C=Cn3cccc32)CC1`, for which the figures for the Ki in experiment [1], in experiment [2] and in experiment [3] were 30 nM, 21 nM and 1030 nM, respectively.
The matching figures for `CN1CCC(=C2c3cc(C(=O)O)ccc3C=Cn3cccc32)CC1`: 1200 nM, 9800 nM and 77000 nM.
As for `CN1CCC(=C2c3cc(Cl)ccc3C=Cn3cccc32)CC1`, the Ki in experiment [1] was found to be 20 nM; in experiment [2] it was 20 nM; in experiment [3] it was 310 nM.
On to `CN1CCC(=C2c3cc(Br)ccc3CCn3cccc32)CC1`, for which the Ki in experiment [1] came out at 44 nM; in experiment [2] it was 60 nM; in experiment [3], 430 nM.
The compound `CN1CCC(=C2c3ccccc3C=Cc3ccccc32)CC1` [CYPROHEPTADINE] showed a Ki in experiment [2] of 4 nM.
Turning to `CN1CCC(=C2c3cc(Br)ccc3C=Cn3cccc32)CC1`, the Ki in experiment [1] was determined as 19 nM; in experiment [2] it was 18 nM; in experiment [3] it was 210 nM.
As to `CN1CCC(=C2c3cc(C#N)ccc3CCn3cccc32)CC1`, the Ki in experiment [2] came to 270 nM; in experiment [3], 2050 nM.
Take `CN1CCC(=C2c3cc(C(=O)O)ccc3CCn3cccc32)CC1`: the Ki in experiment [2] is > 50000 nM.

The values above are taken from ChEMBL document CHEMBL1122255, “Synthesis and receptor binding studies relevant to the neuroleptic activities of some 1-methyl-4-piperidylidene-9-substituted-pyrrolo[2,1-b][3]benzazepine derivatives” (J Med Chem, 1983).
